Format in all cases: functional
For assay [1], the species on record is Rattus norvegicus. In words: Hypolipidemic effects(liver weight) in male rats. In a few lines: (§1)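 Male rats, 10 per group, fed 7 days on chow with 10% fat (5.5% added peanut oil), 1.5% cholesterol and 0.1% cholic acid. Oral gavage on days 4-7 in 4% acacia, usually 50 mg/kg daily. Fasted overnight, killed day 8, atrial blood into EDTA. Plasma cholesterol, TG and HDL cholesterol (after MnCl2/heparin precipitation) by Autoanalyzer. % change vs controls, Student's t test.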

Assay [2] relates to Rattus norvegicus. Put plainly: Hypolipidemic effects (low-density lipoprotein (LDL) cholesterol) in male rats; Compound was screening orally at 50 mg/Kg. A digest of the protocol: as §1
The species entered for assay [3] is Rattus norvegicus. Put plainly: Hypolipidemic effects(plasma TG) in male rats. In a few lines: as §1
For assay [4], the species on record is Rattus norvegicus. In words: Hypolipidemic effects(plasma cholesterol) in male rats. In a few lines: as §1
For assay [5], the system named is Rattus norvegicus. In words: Hypolipidemic effects (high-density lipoprotein (HDL) cholesterol) in male rats; Compound was screening orally at 50 mg/Kg. In a few lines:
as §1

With `COC(=O)C(C)(C)CCCOc1cc(OCCCC(C)(C)C(=O)OC)c(C(C)(C)C)cc1C(C)(C)C`, the Change in the assay filed under Rattus norvegicus [1], in the assay with Rattus norvegicus [2], in the assay listed under Rattus norvegicus [3], in the assay listed under Rattus norvegicus [4] and in the assay on Rattus norvegicus [5] was 0% in each case.
Take `CC(C)(CCCOc1ccc(OCCCC(C)(C)C(=O)O)c(C(O)c2ccccc2)c1)C(=O)O` (configuration not stated): the Change is 16% in the assay listed under Rattus norvegicus [1]; -42% in the assay on Rattus norvegicus [2]; 27% in the assay listed under Rattus norvegicus [3]; -17% in the assay filed under Rattus norvegicus [4]; 410% in the assay with Rattus norvegicus [5].
For `COC(=O)C(C)(C)CCCOc1cccc(OCCCC(C)(C)C(=O)OC)c1NC(C)=O`, in that order: 0%, 0%, 0%, 0% and 0%.
Turning to `CC(C)(CCCOc1ccc(-c2ccc(OCCCC(C)(C)C(=O)O)cc2)cc1)C(=O)O`, the Change in the assay listed under Rattus norvegicus [1] is reported as 15%; in the assay listed under Rattus norvegicus [3] it was 0%; in the assay listed under Rattus norvegicus [4], -30%; in the assay with Rattus norvegicus [5], 138%.
Take `COC(=O)C(C)(C)CCCOc1cc(C(C)(C)C)c(OCCCC(C)(C)C(=O)OC)cc1C(C)(C)C`: the Change is 0% in the assay filed under Rattus norvegicus [1], -15% in the assay listed under Rattus norvegicus [3], 0% in the assay filed under Rattus norvegicus [4] and 0% in the assay with Rattus norvegicus [5].
On to `CC(C)(CCCCOc1ccc(OCCCCC(C)(C)C(=O)O)c(-c2ccccc2)c1)C(=O)O`, for which the Change is listed as 8% in the assay listed under Rattus norvegicus [1]; -53% in the assay on Rattus norvegicus [2]; 0% in the assay filed under Rattus norvegicus [3]; -49% in the assay filed under Rattus norvegicus [4]; 51% in the assay on Rattus norvegicus [5].
Consider `CC(C)(CCCOc1cccc(OCCCC(C)(C)C(=O)O)c1)C(=O)O`, for which the Change was 17% in the assay listed under Rattus norvegicus [1], 0% in the assay filed under Rattus norvegicus [3], -52% in the assay filed under Rattus norvegicus [4] and 294% in the assay with Rattus norvegicus [5].
In the case of `COC(=O)C(C)(C)CCCOc1ccc(Cl)c(OCCCC(C)(C)C(=O)OC)c1`, the Change in the assay filed under Rattus norvegicus [1] is listed as 8%; in the assay on Rattus norvegicus [2], 80%; in the assay listed under Rattus norvegicus [3], 0%; in the assay filed under Rattus norvegicus [4], -42%; in the assay with Rattus norvegicus [5] it was 37%.
For `C/C=C/c1cc(OCCCC(C)(C)C(=O)OC)ccc1OCCCC(C)(C)C(=O)OC`, in that order: 29%, -66%, -31%, -39% and 268%.
As for `CC(C)(CCCOc1ccc(OCCCC(C)(C)C(=O)O)c(-c2ccc(Cl)cc2Cl)c1)C(=O)O`, the Change is listed as 0% in the assay listed under Rattus norvegicus [1]; -54% in the assay on Rattus norvegicus [2]; -20% in the assay listed under Rattus norvegicus [3]; -45% in the assay listed under Rattus norvegicus [4]; 64% with Rattus norvegicus [5].
For `CCC(O)c1cc(OCCCC(C)(C)C(=O)O)ccc1OCCCC(C)(C)C(=O)O` (configuration not stated), the Change in the assay filed under Rattus norvegicus [1] was 34%; in the assay with Rattus norvegicus [2] it was -62%; in the assay listed under Rattus norvegicus [3], 0%; in the assay listed under Rattus norvegicus [4], 0%; in the assay on Rattus norvegicus [5], 947%.
`COC(=O)C(C)(C)CCCOc1ccc(C=O)c(OCCCC(C)(C)C(=O)OC)c1`: the Change is reported as 11% in the assay listed under Rattus norvegicus [1]; -30% with Rattus norvegicus [2]; 0% in the assay listed under Rattus norvegicus [3]; -18% in the assay listed under Rattus norvegicus [4]; 79% in the assay with Rattus norvegicus [5].
For the compound `COC(=O)C(C)(C)CCCOc1ccccc1OCCCC(C)(C)C(=O)OC`, the Change was 0% in the assay filed under Rattus norvegicus [1], -30% in the assay filed under Rattus norvegicus [3], -40% in the assay filed under Rattus norvegicus [4] and 0% in the assay on Rattus norvegicus [5].
Turning to `CC(C)(CCCOc1ccc(OCCCC(C)(C)C(=O)O)c(-c2ccccc2Cl)c1)C(=O)O`, the Change in the assay listed under Rattus norvegicus [1] was 23%; in the assay with Rattus norvegicus [2] it was -38%; in the assay listed under Rattus norvegicus [3] it was 38%; in the assay listed under Rattus norvegicus [4], 0%; with Rattus norvegicus [5], 480%.
For `COc1ccc(-c2cc(OCCCC(C)(C)C(=O)O)ccc2OCCCC(C)(C)C(=O)O)cc1`, the Change is listed as 0% in the assay filed under Rattus norvegicus [1]; -38% in the assay with Rattus norvegicus [2]; -30% in the assay filed under Rattus norvegicus [3]; -30% in the assay filed under Rattus norvegicus [4]; 52% in the assay on Rattus norvegicus [5].
Consider `COC(=O)C(C)(C)CCCOc1ccc(OCCCC(C)(C)C(=O)OC)c(-c2nnco2)c1`, for which the Change in the assay listed under Rattus norvegicus [1] is listed as 11%; in the assay on Rattus norvegicus [2], -33%; in the assay filed under Rattus norvegicus [3] it was 0%; in the assay listed under Rattus norvegicus [4], -26%; with Rattus norvegicus [5], 31%.
Regarding `COC(=O)C(C)(C)CCCOc1cccc(OCCCC(C)(C)C(=O)OC)c1C`, the Change is listed as 33% in the assay listed under Rattus norvegicus [1], -15% in the assay filed under Rattus norvegicus [3], -37% in the assay listed under Rattus norvegicus [4] and 385% in the assay with Rattus norvegicus [5].
Regarding `CC(C)(CCCOc1ccc(OCCCC(C)(C)C(=O)Oc2ccc(C(C)(C)C)cc2)cc1)C(=O)Oc1ccc(C(C)(C)C)cc1`, the Change in the assay listed under Rattus norvegicus [1], with Rattus norvegicus [2], in the assay filed under Rattus norvegicus [3], in the assay listed under Rattus norvegicus [4] and in the assay with Rattus norvegicus [5] was 0% each time.
Regarding `COC(=O)C(C)(C)CCCOc1cc(C)c(OCCCC(C)(C)C(=O)OC)cc1C`, the Change in the assay filed under Rattus norvegicus [1] is recorded as 14%; with Rattus norvegicus [2], -64%; in the assay filed under Rattus norvegicus [3], 27%; in the assay filed under Rattus norvegicus [4] it was -30%; with Rattus norvegicus [5] it was 688%.
As for `CCCCCCCCCCCCc1ccc(OCCCC(C)(C)C(=O)O)cc1OCCCC(C)(C)C(=O)O`, the Change in the assay listed under Rattus norvegicus [1] was 0%; in the assay with Rattus norvegicus [2] it was -12%; in the assay filed under Rattus norvegicus [3], 0%; in the assay filed under Rattus norvegicus [4] it was 0%; with Rattus norvegicus [5], 0%.
As for `Cc1cc(OCCCC(C)(C)C(=O)O)c(C)c(C)c1OCCCC(C)(C)C(=O)O`, the Change is on record as 21% in the assay listed under Rattus norvegicus [1], 42% in the assay listed under Rattus norvegicus [3], -37% in the assay filed under Rattus norvegicus [4] and 165% in the assay with Rattus norvegicus [5].
In the case of `CC(C)(CCCOc1ccc(OCCCC(C)(C)C(=O)OCc2cccnc2)c(-c2ccccc2)c1)C(=O)OCc1cccnc1`, the Change in the assay filed under Rattus norvegicus [1] was determined as 19%; in the assay on Rattus norvegicus [2], 0%; in the assay listed under Rattus norvegicus [3], 0%; in the assay listed under Rattus norvegicus [4], 63%; in the assay on Rattus norvegicus [5] it was 594%.
Regarding `COC(=O)C(C)(C)CCCOc1cc(C)cc(OCCCC(C)(C)C(=O)OC)c1`, the Change is listed as 18% in the assay filed under Rattus norvegicus [1], -53% in the assay listed under Rattus norvegicus [3], -62% in the assay filed under Rattus norvegicus [4] and 262% with Rattus norvegicus [5].
On to `COC(=O)C(C)(C)CCCOc1ccc(OCCCC(C)(C)C(=O)OC)c(C2CCCCC2)c1`, for which the Change in the assay listed under Rattus norvegicus [1] is on record as 6%; with Rattus norvegicus [2] it was -54%; in the assay listed under Rattus norvegicus [3] it was -24%; in the assay listed under Rattus norvegicus [4] it was -49%; in the assay with Rattus norvegicus [5], 35%.
Take `CC(C)(CCCOc1ccc(Sc2ccc(OCCCC(C)(C)C(=O)O)cc2)cc1)C(=O)O`: the Change in the assay filed under Rattus norvegicus [1] was 0%; in the assay filed under Rattus norvegicus [3], 20%; in the assay filed under Rattus norvegicus [4] it was -35%; in the assay with Rattus norvegicus [5], 0%.
Take `COC(=O)C(C)(C)CCCOc1ccc(OCCCC(C)(C)C(=O)OC)c(C(C)=O)c1`: the Change in the assay filed under Rattus norvegicus [1] is given as 21%; with Rattus norvegicus [2] it was -39%; in the assay listed under Rattus norvegicus [3] it was 20%; in the assay listed under Rattus norvegicus [4], 0%; with Rattus norvegicus [5], 381%.
